Data reported in ChEMBL document CHEMBL3875202, “Design and optimization of aspartate N-acetyltransferase inhibitors for the potential treatment of Canavan disease” (Bioorg Med Chem, 2017).
Where a SMILES comes first, the peptide text is derived from it.

Test: Inhibition of recombinant human His-tagged maltose binding protein fused ANAT expressed in Escherichia coli NiCo21(DE3) using L-aspartate as substrate after 15 mins in presence of acetyl-CoA by DTNB based spectrophotometric method
In short: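 MBP-ANAT-His fusion purified on Ni Sepharose then amylose column. Assay: 20 mM HEPES pH 7.4, 150 mM NaCl, 5% glycerol, 40 µM DTNB, 40 µM acetyl-CoA, 2 mM L-aspartate, 25 µg enzyme, 200 µl total. Read at 412 nm for at least 15 min. Ki from twofold inhibitor dilutions; no-inhibitor and no-aspartate/no-inhibitor controls; pH of top-dose wells checked.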

| Structure (SMILES) | Ki [µM] |
| --- | --- |
| O=C(O)C[C@H](NC(=O)OCc1ccccc1)C(=O)O | 17 |
| O=C(O)CC[C@H](NC(=O)c1ccccc1)C(=O)O | 130 |
| O=C(O)CC[C@H](NC(=O)OCc1ccccc1)C(=O)O | 12 |
| O=C(O)CCNCc1ccc(C(=O)O)c(C(=O)O)c1 | 1710 |
| C=CCN(CC(=O)O)Cc1ccc(C(=O)O)c(C(=O)O)c1 | 719 |
| O=C(O)CN(Cc1ccccc1)Cc1ccc(C(=O)O)c(C(=O)O)c1 | 420 |
| O=C(O)CN(Cc1ccc(C(=O)O)c(C(=O)O)c1)c1cccc2ccccc12 | 115 |
| O=C(O)CN(Cc1ccc(C(=O)O)c(C(=O)O)c1)c1ccc2ccccc2c1 | 538 |
| O=C(O)CN(CCN1CCOCC1)Cc1ccc(C(=O)O)c(C(=O)O)c1 | 1080 |
| O=C(O)CN(Cc1ccc(C(=O)O)c(C(=O)O)c1)c1ccc(-c2ccccc2)cc1 | 953 |
| O=CCN(CC(=O)O)Cc1ccc(C(=O)O)c(C(=O)O)c1 | 1290 |
| O=C(O)CN(Cc1ccc(C(=O)O)c(C(=O)O)c1)Cc1ccccc1Br | 114 |
| O=C(O)CN(Cc1cccc(Br)c1)Cc1ccc(C(=O)O)c(C(=O)O)c1 | 269 |
| O=C(O)CN(Cc1ccc(Br)cc1)Cc1ccc(C(=O)O)c(C(=O)O)c1 | 1200 |
| Cc1ccccc1CN(CC(=O)O)Cc1ccc(C(=O)O)c(C(=O)O)c1 | 1400 |
| Cc1cccc(CN(CC(=O)O)Cc2ccc(C(=O)O)c(C(=O)O)c2)c1 | 1700 |
| Cc1ccc(CN(CC(=O)O)Cc2ccc(C(=O)O)c(C(=O)O)c2)cc1 | 4230 |
| O=C(O)CN(Cc1ccc(C(=O)O)c(C(=O)O)c1)Cc1ccccc1C(F)(F)F | 390 |
| O=C(O)CN(Cc1cccc(C(F)(F)F)c1)Cc1ccc(C(=O)O)c(C(=O)O)c1 | 104 |
| O=C(O)CN(Cc1ccc(C(F)(F)F)cc1)Cc1ccc(C(=O)O)c(C(=O)O)c1 | 791 |
| O=C(O)CN(Cc1ccc(C(=O)O)c(C(=O)O)c1)Cc1ccccc1OC(F)(F)F | 464 |
| O=C(O)CN(Cc1cccc(OC(F)(F)F)c1)Cc1ccc(C(=O)O)c(C(=O)O)c1 | 246 |

| Structure (SMILES) | Ki [µM] |
| --- | --- |
| O=C(O)CN(Cc1ccc(OC(F)(F)F)cc1)Cc1ccc(C(=O)O)c(C(=O)O)c1 | 749 |
| O=C(O)CN(Cc1ccc(OC(F)F)cc1)Cc1ccc(C(=O)O)c(C(=O)O)c1 | 489 |
| O=C(O)CN(Cc1ccc(C(=O)O)cc1)Cc1ccc(C(=O)O)c(C(=O)O)c1 | 104 |
| NC(=O)c1ccc(CN(CC(=O)O)Cc2ccc(C(=O)O)c(C(=O)O)c2)cc1 | 1880 |
| CC(C)(C)c1ccc(CN(CC(=O)O)Cc2ccc(C(=O)O)c(C(=O)O)c2)cc1 | 687 |
| O=C(O)CN(Cc1ccc(C(F)(F)C(F)(F)C(F)(F)F)cc1)Cc1ccc(C(=O)O)c(C(=O)O)c1 | 426 |
| O=C(O)CCN(Cc1ccc(Br)cc1)Cc1ccc(C(=O)O)c(C(=O)O)c1 | 370 |
| O=C(O)CCN(Cc1ccc(C(F)(F)F)cc1)Cc1ccc(C(=O)O)c(C(=O)O)c1 | 186 |
| CCCC(=O)N[C@@H](CCC(=O)O)C(=O)O | 270 |
| O=C(O)C[C@H](NC(=O)CCCc1ccccc1)C(=O)O | 200 |
| O=C(O)CCN(Cc1ccc(C(=O)O)c(C(=O)O)c1)Cc1ccc(C(=O)O)cc1-c1ccccc1 | 47.4 |
| O=C(O)CCN(Cc1ccc(C(=O)O)c(C(=O)O)c1)Cc1ccc(C(=O)O)cc1C(F)(F)F | 17 |
| CC(=O)c1ccc(CN(CC(=O)O)Cc2ccc(C(=O)O)c(C(=O)O)c2)cc1 | 2540 |
| O=C(O)CC[C@H](NC(=O)CCc1ccccc1)C(=O)O | 38 |
| O=C(O)C[C@H](NCCCCc1ccccc1)C(=O)O | 100 |
| O=C(O)CCN(Cc1ccc(C(=O)O)c(C(=O)O)c1)Cc1c(Cl)cc(C(=O)O)cc1Cl [listing 1 of 2 here] | 0.6 |
| O=C(O)C[C@H](NC(=O)CCc1ccccc1C(F)(F)F)C(=O)O | 100 |
| O=C(O)CC[C@H](NC(=O)CCCc1ccccc1)C(=O)O | 610 |
| O=C(O)CCN(Cc1ccc(C(=O)O)c(C(=O)O)c1)Cc1ccccc1Br | 173 |
| O=C(O)CCC[C@H](NC(=O)Cc1ccccc1)C(=O)O | 1160 |
| O=C(O)CCN(Cc1ccc(C(=O)O)c(C(=O)O)c1)c1cccc2ccccc12 | 34 |
| O=C(O)C[C@H](NC(=O)c1ccc2ccccc2c1)C(=O)O | 390 |

| Structure (SMILES) | Ki [µM] |
| --- | --- |
| O=C(CCc1ccccc1)NC(C(=O)O)C(=O)O | 1400 |
| O=C(O)C[C@H](NCCCc1ccccc1)C(=O)O | 120 |
| O=C(O)C[C@H](NC(=O)CCc1cccc(C(F)(F)F)c1)C(=O)O | 1220 |
| O=C(O)CCC[C@H](NC(=O)c1ccccc1)C(=O)O | 1600 |
| O=C(O)CCN(Cc1ccc(C(=O)O)c(C(=O)O)c1)Cc1ccc(C(=O)O)cc1Br | 2.01 |
| O=C(O)CCN(Cc1ccc(C(=O)O)c(C(=O)O)c1)Cc1ccc(C(=O)O)cc1F | 4.06 |
| O=C(O)CC[C@H](NC(=O)Cc1ccccc1)C(=O)O | 250 |
| COc1ccc(CCC(=O)N[C@@H](CC(=O)O)C(=O)O)cc1 | 1500 |
| O=C(O)C[C@H](NC(=O)CBr)C(=O)O | > 2000 |
| O=C(O)C[C@H](NC(=O)CCc1ccc(O)c(O)c1)C(=O)O | 1560 |
| O=C(O)CCC[C@H](NC(=O)CCc1ccccc1)C(=O)O | 2900 |
| O=C(O)CCN(Cc1ccc(C(=O)O)c(C(=O)O)c1)Cc1ccc(C(=O)O)cc1-c1cccc2ccccc12 | 187 |
| O=C(O)CCN(Cc1ccc(C(=O)O)cc1)Cc1ccc(C(=O)O)c(C(=O)O)c1 | 29 |
| CC(C)(C)C(=O)N[C@@H](CCCC(=O)O)C(=O)O | 760 |
| Cc1cccc(CN(CCC(=O)O)Cc2ccc(C(=O)O)c(C(=O)O)c2)c1 | 563 |
| O=C(O)CCN(Cc1ccc(C(=O)O)c(C(=O)O)c1)Cc1ccccc1C(F)(F)F | 88 |
| O=C(O)C[C@H](NC(=O)CCl)C(=O)O | 200 |
| O=C(O)C[C@H](NC(=O)Cc1ccccc1)C(=O)O | 460 |
| O=C(O)CCN(Cc1ccc(C(=O)O)c(C(=O)O)c1)Cc1ccc(C(=O)O)cc1Cl | 1.7 |
| CC(C)(C)C(=O)N[C@@H](CCC(=O)O)C(=O)O | 280 |
| O=C(O)C[C@H](NCc1ccccc1)C(=O)O | 620 |
| Cc1ccc(CN(CCC(=O)O)Cc2ccc(C(=O)O)c(C(=O)O)c2)cc1 | 2750 |

| Structure (SMILES) | Ki [µM] |
| --- | --- |
| O=C(O)CCN(Cc1cccc(Br)c1)Cc1ccc(C(=O)O)c(C(=O)O)c1 | 101 |
| O=C(O)CCN(Cc1ccc(C(=O)O)c(C(=O)O)c1)c1ccc(-c2ccccc2)cc1 | 550 |
| O=C(O)C[C@H](NC(=O)CCc1ccccc1)C(=O)O | 31 |
| O=C(O)CCN(Cc1ccc(C(=O)O)c(C(=O)O)c1)Cc1c(Cl)cc(C(=O)O)cc1Cl [listing 2 of 2 here] | 0.61 |
| O=C(O)C[C@H](NC(=O)CCc1ccc(-c2ccccc2)cc1)C(=O)O | 210 |
| O=C(O)C[C@H](NC(=O)c1ccc(C(F)(F)F)cc1)C(=O)O | 380 |
| O=C(O)CCN(Cc1ccc(C(=O)O)c(C(=O)O)c1)Cc1c(Br)cc(C(=O)O)cc1Br | 0.77 |
| Cc1ccccc1CN(CCC(=O)O)Cc1ccc(C(=O)O)c(C(=O)O)c1 | 724 |
| Cc1ccccc1CCC(=O)N[C@@H](CC(=O)O)C(=O)O | 280 |
| O=C(O)CCN(Cc1cccc(C(F)(F)F)c1)Cc1ccc(C(=O)O)c(C(=O)O)c1 | 37 |
| O=C(O)CCC[C@H](NC(=O)CCCc1ccccc1)C(=O)O | 740 |
| O=C(O)C[C@H](NC(=O)c1ccccc1)C(=O)O | > 2000 |
| CCCC(=O)N[C@@H](CCCC(=O)O)C(=O)O | > 2000 |
| O=C(O)CCC[C@H](NC(=O)CCC(=O)O)C(=O)O | > 2000 |
| O=C(O)CCN(Cc1ccc(C(=O)O)c(C(=O)O)c1)Cc1ccc(C(=O)O)c(C(F)(F)F)c1 | 930 |
| O=C(O)/C=C(\Br)C(=O)O | 367 |
| O=C(O)C[C@H](NCCc1ccccc1)C(=O)O | 250 |
| CC(C)(C)c1ccc(CN(CCC(=O)O)Cc2ccc(C(=O)O)c(C(=O)O)c2)cc1 | 1660 |
| C[C@H](N)C(=O)N[C@@H](CC(=O)O)C(=O)O (H-Ala-Asp-OH) | 1600 |
